Activity calls are given as the source filed them.
Legend:
Mus musculus [1] = test: Suppression of hypoxia-mediated retinal neovascularization in mouse model of oxygen-induced retinopathy assessed as reduction in retinal neovascular tufts at 100 nM dosed via intravitreal route; assay type: functional, organism-based
Method in brief: (§1)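 Newborn mice held in 75% ± 0.5% O2 from P7 to P12. Intravitreal injection of compound or PBS at P14 (n = 6). Retinas whole-mounted at P17 and stained with isolectin B4-594. Neovascular tuft area per retina measured by image analysis; mean ± SEM.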

[2] = target: T1, Hypoxia-inducible factor 1-alpha (Homo sapiens, UniProt Q16665); test: Inhibition of HIF-1alpha in human HRE-A549 cells pre-incubated for 1 hr before exposure to hypoxia for 24 hrs by HRE-luciferase reporter gene assay; assay type: cell-based
Method in brief: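 A549 cells stably carrying an HRE-luciferase reporter (G418 600 μg/mL selection), kept in DMEM/10% FBS and grown to 80-90% confluence. Serum withdrawn overnight, compound added 1 h before 24 h hypoxia (1% O2, 5% CO2, 94% N2, 37 °C). Luciferase read by luminometer. IC50 is the mean of three independent experiments with standard error.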
Target sequence in this assay (Q16665 whole entry): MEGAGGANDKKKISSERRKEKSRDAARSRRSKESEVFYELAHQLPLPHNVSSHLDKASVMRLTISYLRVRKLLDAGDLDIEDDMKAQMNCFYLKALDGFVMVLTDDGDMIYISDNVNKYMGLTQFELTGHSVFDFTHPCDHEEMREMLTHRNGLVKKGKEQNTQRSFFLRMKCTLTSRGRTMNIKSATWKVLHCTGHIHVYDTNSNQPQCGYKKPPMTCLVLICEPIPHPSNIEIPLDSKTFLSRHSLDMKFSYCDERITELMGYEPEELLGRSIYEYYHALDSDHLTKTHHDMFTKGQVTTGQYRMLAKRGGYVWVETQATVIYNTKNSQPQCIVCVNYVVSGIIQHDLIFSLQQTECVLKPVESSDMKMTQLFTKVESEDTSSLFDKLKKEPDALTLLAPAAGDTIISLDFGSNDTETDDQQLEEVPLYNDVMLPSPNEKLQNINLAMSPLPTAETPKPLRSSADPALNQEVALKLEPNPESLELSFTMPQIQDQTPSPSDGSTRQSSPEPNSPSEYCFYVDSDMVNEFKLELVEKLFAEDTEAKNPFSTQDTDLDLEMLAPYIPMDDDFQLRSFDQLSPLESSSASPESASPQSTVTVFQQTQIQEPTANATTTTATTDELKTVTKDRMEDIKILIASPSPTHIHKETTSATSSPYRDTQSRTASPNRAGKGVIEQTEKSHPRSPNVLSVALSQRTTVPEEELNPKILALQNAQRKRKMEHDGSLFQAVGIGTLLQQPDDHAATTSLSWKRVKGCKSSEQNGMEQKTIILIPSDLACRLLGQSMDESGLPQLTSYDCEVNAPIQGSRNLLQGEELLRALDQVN

Mus musculus [3] = test: Suppression of hypoxia-mediated retinal neovascularization in mouse model of oxygen-induced retinopathy assessed as reduction in retinal neovascular tufts at 1 uM dosed via intravitreal route; assay type: functional, organism-based; method in brief: as §1
[4] = Aqueous solubility of the compound in DPBS incubated for 24 hrs by LC/MS/MS method relative to SH-1242; assay type: physicochemical; details: buffer
HUVEC [5] = test: Antiangiogenic activity in HUVEC exposed to human HeLa cells derived conditioned media assessed as inhibition of hypoxia-induced [3H]-thymidine incorporation at 100 nM incubated for 24 hrs by liquid scintillation counting assay; assay type: functional, cell-based
Method in brief: (§2)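 Conditioned medium from RPE or HeLa cells grown in M199 with 1% FBS under hypoxia ± compound, passed through a 3 kDa cut-off filter. Proliferation: 5 x 10^3 endothelial cells on gelatin, 24 h, then CM 24 h; [3H]-thymidine incorporation, DNA solubilized in 0.2 N NaOH/0.1% SDS, scintillation counting. Migration: 1 x 10^5 cells in Transwell upper well over CM, 4 h, H&E stain, migrated cells counted. Tube formation: 2 x 10^5 cells on Matrigel in CM, 20 h, tube length measured in 5 random fields (x100).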

HUVEC [6] = test: Antiangiogenic activity in HUVEC exposed to human HeLa cells derived conditioned media assessed as inhibition of hypoxia-induced cell migration at 100 nM incubated for 4 hrs by H and E staining based inverted phase contrast microscopy; assay type: functional; method in brief: as §2
HUVEC [7] = test: Antiangiogenic activity in HUVEC exposed to human HeLa cells derived conditioned media assessed as inhibition of hypoxia-induced cell tube formation at 100 nM incubated for 20 hrs; assay type: functional, cell-based; method in brief: as §2
[8] = target: T1, Hypoxia-inducible factor 1-alpha; test: Inhibition of HIF-1alpha in human A549 cell lysates assessed as reduction in Hsp90 and HIF-1alpha interaction at 1.25 uM in presence of ATP for 30 mins at 37 degC by immunoprecipitation and immunoblotting assay
Method in brief: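 Lysate from A549 cells exposed to 100 μM CoCl2 for 5 h, incubated with compound ± 20 mM ATP for 30 min at 37 °C. HIF-1α immunoprecipitated overnight at 4 °C, then protein G-agarose 2 h at 4 °C. Complex boiled in Laemmli buffer, run on 6% SDS-PAGE, blotted for HSP90.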
Target sequence in this assay (Q16665 whole entry, looked up): as the sequence (Q16665 whole entry) above

Homo sapiens [9] = species on record: Homo sapiens; test: Antiangiogenic activity in HRMEC exposed to human RPE cells derived conditioned media assessed as inhibition of hypoxia-induced [3H]-thymidine incorporation at 100 nM incubated for 24 hrs by liquid scintillation counting assay; assay type: functional; method in brief: as §2
Homo sapiens [10] = species on record: Homo sapiens; test: Antiangiogenic activity in HRMEC exposed to human RPE cells derived conditioned media assessed as inhibition of hypoxia-induced cell migration at 100 nM incubated for 4 hrs by H and E staining based inverted phase contrast microscopy; assay type: functional; method in brief: as §2
Homo sapiens [11] = species on record: Homo sapiens; test: Antiangiogenic activity in HRMEC exposed to human RPE cells derived conditioned media assessed as inhibition of hypoxia-induced tube formation at 100 nM incubated for 20 hrs; assay type: functional; method in brief: as §2
Mus musculus [12] = test: Suppression of hypoxia-mediated retinal neovascularization in mouse model of oxygen-induced retinopathy assessed as reduction in retinal neovascular tufts at 100 nM dosed via intravitreal route relative to SH-1242; assay type: functional, organism-based; method in brief: as §1
[13] = target: T1, Hypoxia-inducible factor 1-alpha; test: Induction of HIF-1alpha destabilization in human HCT116 cells under hypoxic conditions at 100 nM by Western blot method
Target sequence in this assay (Q16665 whole entry, looked up): as the sequence (Q16665 whole entry) above

[14] = target: T1, Hypoxia-inducible factor 1-alpha; test: Induction of HIF-1alpha destabilization in human HCT116 cells under hypoxic conditions assessed as reduction in hypoxia-induced VEGFA mRNA expression at 100 nM
Target sequence in this assay (Q16665 whole entry, looked up): as the sequence (Q16665 whole entry) above

[15] = target: T1, Hypoxia-inducible factor 1-alpha; test: Induction of HIF-1alpha destabilization in human HCT116 cells under hypoxic conditions assessed as reduction in hypoxia-induced VEGF production at 100 nM by ELISA
Target sequence in this assay (Q16665 whole entry, looked up): as the sequence (Q16665 whole entry) above

SMILES | IC50 [2] [nM] | further results
COc1ccc([C@@H](C)C(=O)c2ccc(NCc3ccc(C#N)cc3)cc2OC)cc1OC | – | Activity (Mus musculus [1]): Active
COc1ccc(C(C)C(=O)c2ccc(O)cc2OC)cc1OC (racemic) | > 15000 | –
COc1ccc([C@H](C)C(=O)c2ccc(NCc3ccc(C#N)cc3)cc2OC)cc1OC | – | Activity (Mus musculus [1]): Active
C=CCC(C(=O)c1ccc2c(c1OC)C=CC(C)(C)O2)c1ccc(OC)c(OC)c1 (stereo unspecified) | 8450 | –
CCN(C(=O)c1ccc2c(c1OC)C=CC(C)(C)O2)c1ccc(OC)c(OC)c1 | 5250 | –
COc1ccccc1CC(=O)c1ccc2c(c1OC)C=CC(C)(C)O2 | 3210 | –
COc1ccc(C(C)C(=O)c2ccc(N(C)C)cc2OC)cc1OC (racemic) | > 15000 | –
COc1ccc(CC(=O)c2ccc3c(c2OC)C=CC(C)(C)O3)cc1 | 6210 | –
COc1ccc(C(Cc2ccccc2)C(=O)c2ccc3c(c2OC)C=CC(C)(C)O3)cc1OC (stereo unspecified) | 12000 | –
COc1c(C(=O)Cc2cccc(O)c2)ccc2c1C=CC(C)(C)O2 | 1440 | –
COc1c(C(=O)Cc2ccc3c(c2)OCCO3)ccc2c1C=CC(C)(C)O2 | 1330 | –
COc1ccc(CC(=O)c2ccc3c(c2OC)C=CC(C)(C)O3)cc1OC | 2150 | Activity (Mus musculus [1]): Active; Activity (Mus musculus [3]): Active
COc1ccc(NC(=O)c2ccc3c(c2OC)C=CC(C)(C)O3)cc1OC | 2040 | –
COc1ccc(N(Cc2ccccc2)C(=O)c2ccc3c(c2OC)C=CC(C)(C)O3)cc1OC | 10800 | –
COc1c(C(=O)Cc2ccc(F)cc2)ccc2c1C=CC(C)(C)O2 | 1020 | –
COc1c(C(=O)Cc2ccccc2F)ccc2c1C=CC(C)(C)O2 | 100 | –
COc1c(C(=O)Cc2ccc(Cl)c(Cl)c2)ccc2c1C=CC(C)(C)O2 | 2880 | –

SMILES | IC50 [2] [nM] | further results
COc1ccc(N(C)C(=O)c2ccc3c(c2OC)C=CC(C)(C)O3)cc1OC | 3150 | –
COc1ccc(CC(O)c2ccc3c(c2OC)C=CC(C)(C)O3)cc1OC (stereo unspecified) | 8880 | –
COc1ccc(C(F)C(=O)c2ccc3c(c2OC)C=CC(C)(C)O3)cc1OC (stereo unspecified) | 6350 | –
COc1ccc(C(C)C(=O)c2ccc(N3CCCC3)cc2)cc1OC (racemic) | 2610 | –
COc1ccc(CC(OC(C)=O)c2ccc3c(c2OC)C=CC(C)(C)O3)cc1OC (stereo unspecified) | 3040 | –
COc1c(C(=O)Cc2ccccc2)ccc2c1C=CC(C)(C)O2 | 880 | –
COc1ccc(C(C)C(=O)c2ccc(NCc3ccc(C#N)cc3)cc2OC)cc1OC (racemic) | – | fold change (FC) [4]: 17; Activity (HUVEC [5]): Active; Activity (HUVEC [6]): Active; Activity (HUVEC [7]): Active; inhibition [8]: Active; Activity (Homo sapiens [9]): Active; Activity (Homo sapiens [10]): Active; Activity (Homo sapiens [11]): Active; Activity (Mus musculus [12]): Active; Activity [13]: Active; Activity [14]: Active; Activity [15]: Active
COc1ccc(C(=O)C(C)c2ccc(OC)c(OC)c2)c(OC)c1 (racemic) | > 15000 | –
COc1ccc(C(C)C(=O)c2ccc3c(c2OC)C=CC(C)(C)O3)cc1OC (racemic) | 1360 | –
COc1c(C(=O)Cc2ccc(O)cc2)ccc2c1C=CC(C)(C)O2 | 790 | –
COc1c(C(=O)Cc2cccc(F)c2)ccc2c1C=CC(C)(C)O2 | 360 | –
COc1c(C(=O)Cc2ccc3c(c2)OCO3)ccc2c1C=CC(C)(C)O2 | 3410 | –
COc1c(C(=O)Cc2ccccc2O)ccc2c1C=CC(C)(C)O2 | 940 | –
COc1cccc(CC(=O)c2ccc3c(c2OC)C=CC(C)(C)O3)c1 | 820 | –
COc1c(C(=O)Cc2ccc(F)c(F)c2)ccc2c1C=CC(C)(C)O2 | 1270 | –
COc1ccc(C(C)C(=O)c2ccc(N3CCCCC3)cc2OC)cc1OC (racemic) | – | fold change (FC) [4]: 93; Activity (HUVEC [5]): Active; Activity (HUVEC [6]): Active; Activity (HUVEC [7]): Active; Activity (Mus musculus [1]): Active; Activity (Mus musculus [3]): Active

Source: ChEMBL document CHEMBL4196224, “Novel Hypoxia-Inducible Factor 1α (HIF-1α) Inhibitors for Angiogenesis-Related Ocular Diseases: Discovery of a Novel Scaffold via Ring-Truncation Strategy” (J Med Chem, 2018)
